The values that follow come from ChEMBL document CHEMBL6115053, “Optimization and Characterization of N-Acetamide Indoles as Antimalarials That Target PfATP4” (J Med Chem, 2025).

Bounds are passed on as bounds.

Data set [1] concerns Plasmodium falciparum. As to the kind of experiment: Antiplasmodial activity against asexual Plasmodium falciparum 3D7 infected in human […] cells assessed as reduction in parasite growth measured for 72 hrs by LDH assay. Type of data set: functional, organism-based. To be noted: 3D7, 72 h.
In the next data set the test system is HepG2. As to the kind of experiment: Cytotoxicity against human HepG2 cells assessed as inhibition of cell growth incubated for 48 hrs by celltiterglo assay. Type of data set: toxicity, cell-based. The note with it: hepg2, 48 h. A general note: ATP-based viability assays read luminescence as a measure of living cells.
Data set [2] in a line: Aqueous solubility in PBS buffer at pH 7.4. The data set is classed as physicochemical.
Data set [3] in a line: Metabolic stability in human liver microsome assessed as intrinsic clearance. Type of data set: ADME. To be noted: microsomes. Background: Liver microsomes are a subcellular fraction often used to study metabolism.
A short description of data set [4]: Metabolic stability in mouse liver microsome assessed as intrinsic clearance. The data set is classed as ADME. To be noted: microsomes.
A short description of data set [5]: Metabolic stability in rat hepatocyte […] assessed as intrinsic clearance measured per 10^6 cells. The data set is classed as ADME, cell-based. To be noted: hepatocytes.
Data set [6] in a line: Lipophilicity, logD of compound at pH 7.4 by shake-flask method. The data set is classed as physicochemical. To be noted: buffer.
Data set [7] can be described thus: Permeability across basolateral to apical side in human Caco-2 cells. Type of data set: ADME, cell-based.
Data set [8] in a line: Permeability across apical to basolateral side in human Caco-2 cells. The data set is classed as ADME, cell-based. A general note: Caco-2 monolayers are a common model of the intestinal barrier.
Data set [9] concerns Plasmodium falciparum. As to the kind of experiment: Antimalarial activity against Plasmodium falciparum NF54 infected assessed as inhibition of male gamete formation incubated for 48 hrs by automated bright field microscopic analysis. Type of data set: functional, organism-based. The note with it: NF54, 48 h.
For data set [10], the system named is Plasmodium falciparum. Nature of the data set: Antimalarial activity against Plasmodium falciparum NF54 infected assessed as inhibition of female gamete formation incubated for 48 hrs by automated bright field microscopic analysis. The data set is classed as functional, organism-based. The note with it: NF54, 48 h.
Data set [11] has as its system Plasmodium falciparum. As to the kind of experiment: Antiplasmodial activity against Plasmodium flaciparum NF54 stage V gametocytes infected in Anopheles stephensi with parasite infected blood meal assessed as reduction in oocyst count at 100 nM measured 7 days post blood infection by light microscopic analysis relative to control. To be noted: time 7 day. Type of data set: functional. Also on record: scale not given: the % may be the effect or the level left. In a few lines:
(§1)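 Stage V gametocytes of P. falciparum NF54 were treated with compound and fed to Anopheles stephensi in a standard membrane feeding assay. Midguts were dissected 7 days after the blood meal and oocysts counted. Results were given as average oocyst intensity ± SEM, with a t test against vehicle.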

Data set [12] relates to Plasmodium falciparum. Nature of the data set: Antiplasmodial activity against Plasmodium flaciparum NF54 stage V gametocytes infected in Anopheles stephensi with parasite infected blood meal assessed as reduction in oocyst count at 500 nM measured 7 days post blood infection by light microscopic analysis relative to control. The data set is classed as functional. Also noted: scale not given: the % may be the effect or the level left. The note with it: time 7 day. In a few lines:
as §1

The test system of data set [13] is Plasmodium berghei. Nature of the data set: Antimalarial activity against Plasmodium berghei ANKA infected in female BALB/c mouse assessed as parasitemia at 50 mg/kg, po measured for 2 to 72 hrs post infection by Giemsa staining based light microscopy. The data set is classed as functional. The note with it: time 2-72 hrs.
Data set [14] relates to Plasmodium berghei. As to the kind of experiment: Antimalarial activity against Plasmodium berghei ANKA infected in female BALB/c mouse assessed as reduction in parasitemia at 50 mg/kg, po measured for 2 to 72 hrs post infection by Giemsa staining based light microscopy. The data set is classed as functional. Also noted: scale not given: the % may be the effect or the level left. To be noted: time 2-72 hrs.

The nature of data set [15]: Tmax in CD-1 mouse at 20 mg/kg, po. Type of data set: ADME, organism-based. To be noted: in vivo.
The nature of data set [16]: Cmax in CD-1 mouse at 20 mg/kg, po. Type of data set: ADME, organism-based. The note with it: in vivo.
A short description of data set [17]: AUC (0 to last) in CD-1 mouse at 20 mg/kg, po. Type of data set: ADME, organism-based. The note with it: in vivo.
Data set [18] in a line: Half life in CD-1 mouse at 20 mg/kg, po. The data set is classed as ADME, organism-based. To be noted: in vivo.
A short description of data set [19]: Clearance in CD-1 mouse at 20 mg/kg, po. Type of data set: ADME, organism-based. To be noted: in vivo.

As usually defined, the EC50 is the concentration needed to bring the measured effect to its halfway point. The term CC50 denotes the concentration giving 50% cytotoxicity. As a reminder, the kinetic solubility is the concentration staying in solution when a stock, usually in DMSO, is diluted into the medium. The logD is the decadic logarithm of the distribution of all forms, ionised or not, between an organic phase and buffer at a given pH. The term Tmax denotes the time at which the peak concentration occurs. The term Cmax denotes the highest concentration seen after dosing. One may read the AUC(0-t) as exposure summed from dosing to a finite time, without extrapolation to infinity. The term half-life denotes how long it takes for the measured level to halve. Usually CL/F stands for the apparent clearance, not corrected for the fraction that reaches the circulation. Turning to `COc1cc(NC(=O)Cn2cc(Cl)c3cc(F)c(-c4cnn(C)c4)cc32)cc(OC)c1OC`, the concentration giving a half-maximal response (EC50) with Plasmodium falciparum [1] was found to be 13 nM; with Plasmodium falciparum [9] it was 210 nM; in the data set on Plasmodium falciparum [10], 250 nM. The CC50 with HepG2 was above 40000 nM. The compound also registered a kinetic solubility in data set [2] below 2.5 µM. Further, the entries for the “intrinsic clearance (CLint)” value in data set [3], in data set [4] and in data set [5] were below 3.5 µL/min/mg, 6.8 µL/min/mg and 2.6 uL/min/10^6 cells, respectively. Also, in [6], the logD is 4.8. The permeability in data set [7] is reported as 1.5 10^-6 cm/s; in data set [8], 0.8 10^-6 cm/s. Further, the Activity with Plasmodium falciparum [11] turned out to be 59%; in the data set with Plasmodium falciparum [12], 83%; in the data set on Plasmodium berghei [13], 15.3%; in the data set with Plasmodium berghei [14] it was 55%. Also, the Tmax in [15] is 5.33 h. Moreover, the highest level in data set [16] (Cmax) was 700 ng/mL. The AUC(0-t) in [17] was found to be 8190 ng·h/mL. In [18], this compound had a half-life of 2.16 h. The CL/F in data set [19] came to 42 mL/min/kg.
